In ChEMBL document CHEMBL5500326, “Does size matter? - Comparing pyranoses with septanoses as ligands of the bacterial lectin FimH” (Eur J Med Chem, 2024):

Experiments:
[1] = biological target: Type 1 fimbrin D-mannose specific adhesin (Escherichia coli K-12, UniProt P08191); assay: (§1) Displacement of fluorescent tracer 3'-chloro-N-(2-(3-(3',6'-dihydroxy-3-oxo-3H-spiro[isobenzofuran-1,9'-xanthen]-5-yl)thioureido)ethyl)-4'-(alpha-D-mannopyranosyloxy)biphenyl-4-carboxamide from Escherichia coli F18 full-length FimH expressed in Escherichia coli HM125 assessed as dissociation constant incubated for 24 hrs by competitive binding based fluorescence polarization assay
Chain of Type 1 fimbrin D-mannose specific adhesin (P08191 whole entry): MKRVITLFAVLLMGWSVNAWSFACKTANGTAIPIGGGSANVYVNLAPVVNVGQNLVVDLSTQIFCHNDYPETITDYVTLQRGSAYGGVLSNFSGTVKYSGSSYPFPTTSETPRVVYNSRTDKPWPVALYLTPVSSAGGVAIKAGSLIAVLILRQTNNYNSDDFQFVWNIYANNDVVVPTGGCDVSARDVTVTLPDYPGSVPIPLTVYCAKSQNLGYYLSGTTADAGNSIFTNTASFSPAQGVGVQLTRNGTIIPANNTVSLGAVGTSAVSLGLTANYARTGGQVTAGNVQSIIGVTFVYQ
Summary of the method: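 Competitive FP with full-length FimH at 300 nM and tracer at 500 nM; ligand serially diluted from 5 mM final, or 50 μM for some mannosides, in 20 mM HEPES pH 7.4, 150 mM NaCl, 50 μg/mL BSA, 5% DMSO (10% for poorly soluble ligands, top 500 μM). Read after 24 h, Ex 485/Em 535 nm. KD from competitive binding model fit.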

[2] = as §1, with “F18” for “F18 full-length”, “FimH […]” for “FimH”
Summary of the method: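 Competitive FP: 50 nM FimH lectin domain and 50 nM mannoside-fluorescein tracer; ligand serially diluted from 500 μM final in 20 mM HEPES pH 7.4, 150 mM NaCl, 50 μg/mL BSA, 5% DMSO (10% for poorly soluble ligands). Read after 24 h equilibration, Ex 485/Em 535 nm. KD from analytical competitive binding model fit.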

Escherichia coli = assay: Ratio of kd for displacement of fluorescent tracer 3'-chloro-N-(2-(3-(3',6'-dihydroxy-3-oxo-3H-spiro[isobenzofuran-1,9'-xanthen]-5-yl)thioureido)ethyl)-4'-(alpha-D-mannopyranosyloxy)biphenyl-4-carboxamide from Escherichia coli F18 full-length FimH expressed in Escherichia coli HM125 to kd for displacement of fluorescent tracer 3'-chloro-N-(2-(3-(3',6'-dihydroxy-3-oxo-3H-spiro[isobenzofuran-1,9'-xanthen]-5-yl)thioureido)ethyl)-4'-(alpha-D-mannopyranosyloxy)biphenyl-4-carboxamide from Escherichia coli F18 FimH lectin domain expressed in Escherichia coli HM125
Summary of the method: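 Ratio of FP-derived KD for full-length FimH (300 nM protein, 500 nM tracer, ligand from 5 mM) over KD for lectin domain (50 nM each, ligand from 500 μM). Both in HEPES/NaCl/BSA buffer pH 7.4 with DMSO, 24 h equilibration, Ex 485/Em 535 nm, competitive binding model fit.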

[3] = Binding affinity to Escherichia coli F18 FimH lectin domain expressed in Escherichia coli HM125 assessed as dissociation constant by isothermal titration calorimetry
Summary of the method: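 ITC at 25 °C; protein dialyzed against 20 mM HEPES, 150 mM NaCl, pH 7.4, ligand dissolved in dialysate, 5% or 10% DMSO. Baselines corrected and peaks integrated, then global nonlinear regression fitting with confidence intervals.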

Kd [1] | SMILES | Kd ([1]; read-out: Kd) [µM] | Kd ([2]; read-out: Kd) [nM] | Ratio (Escherichia coli) | Kd [3] [nM] | Kd [2]
 | N#Cc1ccc(-c2ccc(O[C@H]3O[C@H](CO)[C@@H](O)[C@H](O)[C@@H]3O)cc2)cc1 | 0.208 |  |  |  | 
 | N#Cc1ccc(-c2ccc(O[C@H]3CO[C@H](CO)[C@@H](O)[C@H](O)[C@@H]3O)c(Cl)c2)cc1 | 6.99 | 100 |  |  | 
 | NC(=O)c1ccc(-c2ccc(O[C@H]3CO[C@H](CO)[C@@H](O)[C@H](O)[C@@H]3O)c(Cl)c2)cc1 | 7.34 | 120 |  |  | 
 | NC(=O)c1ccc(-c2ccc(O[C@H]3O[C@H](CO)[C@@H](O)[C@H](O)[C@@H]3O)cc2)cc1 | 0.24 |  |  |  | 
 | NC(=O)c1ccc(-c2ccc(O[C@H]3O[C@H](CO)[C@@H](O)[C@H](O)[C@@H]3O)c(Cl)c2)cc1 | 0.086 | 0.3 |  |  | 
 | OC[C@H]1OC[C@H](OCCCc2ccccc2)[C@@H](O)[C@@H](O)[C@@H]1O | 125 | 7050 | 17.8 |  | 
 | N#Cc1ccc(-c2ccc(O[C@H]3O[C@H](CO)[C@@H](O)[C@H](O)[C@@H]3O)c(Cl)c2)cc1 | 0.084 | 0.5 |  |  | 
 | N#Cc1ccc(-c2ccc(CO[C@H]3CO[C@H](CO)[C@@H](O)[C@H](O)[C@@H]3O)cc2)cc1 | 63.1 | 1440 | 43.8 |  | 
 | NC(=O)c1ccc(-c2ccc(CO[C@H]3CO[C@H](CO)[C@@H](O)[C@H](O)[C@@H]3O)c(Cl)c2)cc1 | 59.4 | 1580 | 37.6 |  | 
 | OC[C@H]1OC[C@H](OCc2ccc(-c3ccccc3)cc2)[C@@H](O)[C@@H](O)[C@@H]1O | 110 | 5670 | 19.3 |  | 
 | N#Cc1ccc(-c2ccc(O[C@H]3CO[C@H](CO)[C@@H](O)[C@H](O)[C@@H]3O)cc2)cc1 | 42.3 | 260 |  | 838 | 
 | N#Cc1ccc(-c2ccc(CO[C@H]3CO[C@H](CO)[C@@H](O)[C@H](O)[C@@H]3O)c(Cl)c2)cc1 | 37.8 | 1300 | 29.1 |  | 
 | OC[C@H]1O[C@H](Oc2ccc(-c3ccccc3)cc2Cl)[C@@H](O)[C@@H](O)[C@@H]1O | 0.458 | 2.8 |  |  | 
 | NC(=O)c1ccc(-c2ccc(CO[C@H]3CO[C@H](CO)[C@@H](O)[C@H](O)[C@@H]3O)cc2)cc1 | 116 | 2720 | 42.7 |  | 
 | CCCCCCCO[C@H]1CO[C@H](CO)[C@@H](O)[C@H](O)[C@@H]1O | 31.8 | 1940 | 16.4 |  | 
 | CCCCCCCO[C@H]1O[C@H](CO)[C@@H](O)[C@H](O)[C@@H]1O | 3.6 | 28.3 |  |  | 
Not Active | CCCCCCCO[C@@H]1C[C@@H](O)[C@@H](O)[C@H](O)[C@@H](CO)O1 |  |  |  |  | Not Active
 | OC[C@H]1OC[C@H](Oc2ccc(-c3ccccc3)cc2Cl)[C@@H](O)[C@@H](O)[C@@H]1O | 6.11 | 60 |  |  | 
 | OC[C@H]1OC[C@H](OCc2ccccc2)[C@@H](O)[C@@H](O)[C@@H]1O | 417 | 80100 | 5.2 |  | 
 | N#Cc1cccc(-c2ccc(CO[C@H]3CO[C@H](CO)[C@@H](O)[C@H](O)[C@@H]3O)c(Cl)c2)c1 | 35.5 | 1440 | 24.7 |  | 
 | OC[C@H]1O[C@H](Oc2ccc(-c3ccccc3)cc2)[C@@H](O)[C@@H](O)[C@@H]1O |  | 15.1 |  |  | 
